Published values collected from several papers.
Sample: plasma

The AUC(0-inf) of `CCCc1nc2c(C)cc(-c3nc4ccccc4n3C)cc2n1Cc1ccc(-c2ccccc2C(=O)O)cc1` is reported as 1950 ng·h/mL (male Sprague-Dawley rat; oral; 8 mg/kg; single dose).
For `CONC(=O)c1cccc2c1cc(C)n2-c1nc2c(c(NCc3ccccc3)n1)CCCN2`, the AUC(0-inf) was 32.5 ng·h/mL (male Sprague-Dawley rat; intravenous; 1 mg/kg; single dose).
`O=C1CCC(N2Cc3cc(C4CCN(Cc5ccccc5)CC4)ccc3C2=O)C(=O)N1` (stereo not shown) has an AUC(0-inf) of 325 ng·h/mL (male Sprague-Dawley rat; intravenous; 1 mg/kg).
With `COc1cc(-c2cc(C(C)=O)n3ccccc23)c(OC)cc1Cn1ccnc1` the AUC(0-inf) was 2160 ng·h/mL (male Sprague-Dawley rat; oral; 5 mg/kg).
The AUC(0-inf) of `C[C@@]12C[C@@]3(O)O[C@@H](O1)[C@]1(COC(=O)c4ccccc4)[C@H]3C[C@@]12O[C@@H]1O[C@H](CO)[C@@H](O)[C@H](O)[C@H]1O` is reported as 4.33 ng·h/mL (male Sprague-Dawley rat; oral; 80 mg/kg).
`COc1nc(-c2cccc(-c3ccccc3)c2C)ccc1CNCCNC(=O)CCCCCCCCCCC(=O)N1CCN(CCNC(=O)c2cc3c(=O)n4cccc(C)c4nc3n(CCc3cccs3)c2=N)CC1` gave an AUC(0-inf) of 1640 ng·h/mL (male Sprague-Dawley rat; intravenous; 2 mg/kg).
The AUC(0-inf) of `CCN(CC)Cc1ccc2cc(COC(=O)Nc3ccc(C(=O)NO)cc3)ccc2c1` is reported as 8730 ng·h/mL (male Sprague-Dawley rat; oral; 10 mg/kg).
For `Cc1nc(Nc2ncc(C(=O)Nc3c(C)cccc3Cl)s2)cc(N2CC[C@H](O)C2)n1`, the AUC(0-inf) was 2.71 µM·h (male Sprague-Dawley rat; oral; 5 mg/kg; single dose).
The AUC(0-inf) of `Cn1c(=O)c2[nH]cnc2n(C)c1=O` is reported as 32700 ng·h/mL (male Sprague-Dawley rat; intravenous; 11.25 mg/kg).
`CC[C@@H]([C@H](C)O)n1ncn(-c2ccc(N3CCN(c4ccc(OC[C@@H]5CO[C@@](Cn6cncn6)(c6ccc(F)cc6F)C5)cc4)CC3)cc2)c1=O` gave an AUC(0-inf) of 10200 ng·h/mL (Sprague-Dawley rat; oral; 40 mg/kg).
With `C[C@H]1Oc2cc(cnc2N)-c2c(nn(C)c2C#N)CN(C)C(=O)c2ccc(F)cc21` the AUC(0-inf) was 3840 ng·h/mL (male Sprague-Dawley rat; oral; 10 mg/kg; single dose).
`COc1ccc(N(Cc2csc(-c3ccccc3)n2)C(=O)CCCCCC(=O)NO)cc1` gave an AUC(0-inf) of 30.7 ng·h/mL (female Sprague-Dawley rat; intravenous; 5 mg/kg).
With `CCOc1c([C@H](C)n2nc(C)c3c(N)ncnc32)cc(Cl)c(F)c1[C@@H]1CNC(=O)C1` the AUC(0-inf) was 4610 ng·h/mL (male Sprague-Dawley rat; oral; 2 mg/kg; single dose).
